# Test results reported in ChEMBL document CHEMBL4354800, “Amphiphilic nebramine-based hybrids Rescue legacy antibiotics from intrinsic resistance in multidrug-resistant Gram-negative bacilli” (Eur J Med Chem, 2019).
# Key:
# Pseudomonas aeruginosa [1] = experiment: Potentiation of moxifloxacin-induced antibacterial activity against wild type Pseudomonas aeruginosa PAO1 assessed as fold reduction in moxifloxacin MIC at 9 uM incubated for 18 hrs by broth microdilution method; format: functional
# Method in brief: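 Antibiotic MIC determined by CLSI broth microdilution (MHB, 5 × 10^5 CFU/mL, 18 h, 37 °C), once alone and once with a fixed concentration of the adjuvant. Potentiation is the ratio of the antibiotic MIC alone to its MIC in the presence of the adjuvant.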
# Pseudomonas aeruginosa [2] = experiment: Potentiation of rifampicin-induced antibacterial activity against MDR/XDR Pseudomonas aeruginosa isolate PA259-96918 harboring GyrA T83I mutant assessed as fold reduction in rifampicin MIC at 9 uM incubated for 18 hrs by broth microdilution method; format: functional
# Method in brief: (§1)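 CLSI broth microdilution. Overnight cultures were set to 0.5 McFarland in saline, diluted 1:50 in Mueller-Hinton broth to a final 5 × 10^5 CFU/mL, and incubated 18 h at 37 °C against 2-fold antibiotic dilutions. A fixed adjuvant level was present throughout. MIC = lowest concentration with no visible turbidity, confirmed at 590 nm. Potentiation = fold drop in antibiotic MIC versus antibiotic alone.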
# Pseudomonas aeruginosa [3] = experiment: Potentiation of moxifloxacin-induced antibacterial activity against MDR/XDR Pseudomonas aeruginosa isolate PA259-96918 harboring GyrA T83I mutant assessed as fold reduction in moxifloxacin MIC at 9 uM incubated for 18 hrs by broth microdilution method; format: functional; method in brief: as §1
# Pseudomonas aeruginosa [4] = experiment: Potentiation of rifampicin-induced antibacterial activity against MDR/XDR Pseudomonas aeruginosa isolate 91433 devoid of GyrA T83I mutant assessed as fold reduction in rifampicin MIC at 9 uM incubated for 18 hrs by broth microdilution method; format: functional; method in brief: as §1
# Escherichia coli = experiment: Synergistic antibacterial activity against Escherichia coli 107115 assessed as fractional inhibitory concentration index in presence of minocycline incubated for 18 hrs by broth dilution method; format: functional
# Method in brief: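 Checkerboard titration of the adjuvant against the antibiotic, run under the CLSI microdilution conditions (MHB, 5 × 10^5 CFU/mL, 18 h, 37 °C). Each agent's FIC is its MIC in combination divided by its MIC alone; FICI is the sum of the two FICs. FICI ≤0.5 was read as synergy, >0.5–4.0 as no interaction, and >4.0 as antagonism.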
# [5] = Toxicity in Galleria mellonella larvae assessed as tolerability by measuring larval survival at 100 mg/kg incubated for > 96 hrs; format: organism-based; conditions: in vivo
# Method in brief: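 Uninfected G. mellonella larvae, ten per group, were injected with agent alone at 100 or 200 mg/kg. Larvae were held at 37 °C and monitored for survival for 96 h.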
# Klebsiella pneumoniae = experiment: Antimicrobial activity against Klebsiella pneumoniae 113250 incubated for 18 hrs by broth dilution method; format: functional; conditions: Klebsiella pneumoniae, 113250, 18 h
# Method in brief: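 CLSI broth microdilution. Overnight cultures were adjusted to 0.5 McFarland in saline, diluted 1:50 in Mueller-Hinton broth, and inoculated at a final 5 × 10^5 CFU/mL. Compounds were tested as 2-fold serial dilutions and incubated 18 h at 37 °C. MIC was the lowest concentration with no visible turbidity, confirmed by absorbance at 590 nm.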
# Pseudomonas aeruginosa [6] = experiment: Antimicrobial activity against XDR Pseudomonas aeruginosa isolate PA264 infected in Galleria mellonella larvae assessed as survival rate at 50 mg/kg co-administered with 50 mg/kg rifampicin at 2 hrs post-inoculation measured after 24 hrs relative to control; format: functional
# Method in brief: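 G. mellonella larvae were injected with ~5 CFU of P. aeruginosa PA264 (10 µL of 5 × 10^2 CFU/mL in PBS) and held 2 h at 37 °C. A single 10 µL injection followed: monotherapy or rifampicin + compound (25+25, 50+50 or 75+75 mg/kg), with PBS as control. Larvae kept at 37 °C were scored every 6 h to 24 h; dead = no response to touch. n = 30 (two runs of 15); Kaplan-Meier.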
# Pseudomonas aeruginosa [7] = experiment: Potentiation of minocycline-induced antibacterial activity against MDR/XDR Pseudomonas aeruginosa isolate 101243 devoid of GyrA T83I mutant assessed as fold reduction in minocycline MIC at 7.5 uM incubated for 18 hrs by broth microdilution method; format: functional
# Pseudomonas aeruginosa [8] = experiment: Potentiation of rifampicin-induced antimicrobial activity against MDR/XDR Pseudomonas aeruginosa isolate PA260-97103 harboring GyrA Thr83Ile mutant assessed as rifampicin MIC50 incubated for 18 hrs by broth microdilution method (reference value: 8 microg/ml); format: functional; conditions: isolate PA260-97103, 18 h
# Acinetobacter baumannii [9] = experiment: Antimicrobial activity against multidrug-resistant Acinetobacter baumannii AB031 incubated for 18 hrs by broth dilution method; format: functional; conditions: AB031, 18 h
# Method in brief: (§2)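 Broth microdilution per CLSI: overnight cultures set to 0.5 McFarland in saline, diluted 1:50 in Mueller-Hinton broth to a final 5 × 10^5 CFU/mL, added to 2-fold serial dilutions, incubated 18 h at 37 °C; MIC is the lowest concentration without visible turbidity, confirmed at 590 nm.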
# Pseudomonas aeruginosa [10] = experiment: Synergistic antibacterial activity against MDR/XDR Pseudomonas aeruginosa isolate PA264-104354 harboring GyrA T83I mutant assessed as fractional inhibitory concentration index in presence of ciprofloxacin incubated for 18 hrs by broth microdilution method; format: functional
# Method in brief: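 Checkerboard synergy assay. Antibiotic and adjuvant in twofold dilutions in Mueller-Hinton broth. Inoculum 5 × 10^5 CFU/mL from a 0.5 McFarland suspension, 18 h at 37 °C, MIC read by turbidity and confirmed at 590 nm. FIC = MIC in combination / MIC alone for each agent, FICI = sum. Interpreted as ≤0.5 synergy, 0.5–4 no interaction, >4 antagonism.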
# Acinetobacter baumannii [11] = experiment: Antimicrobial activity against multidrug-resistant Acinetobacter baumannii 110193 incubated for 18 hrs by broth dilution method; format: functional; conditions: Acinetobacter baumannii, 110193, 18 h; method in brief: as §2
# Acinetobacter baumannii [12] = experiment: Antimicrobial activity against multidrug-resistant Acinetobacter baumannii AB030 incubated for 18 hrs by broth dilution method; format: functional; conditions: AB030, 18 h; method in brief: as §2
# Pseudomonas aeruginosa [13] = experiment: Disruption of electrical component of PMF with transmembrane chemical component increment in Pseudomonas aeruginosa PAO1 membrane assessed as increase in tetracycline uptake measured every 1 min for 30 mins by fluorescence based assay; format: organism-based; conditions: Bacterial membrane
# Method in brief: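 P. aeruginosa PAO1 was grown to OD600 0.6, washed and resuspended in 10 mM HEPES pH 7.2, then treated with varying compound concentrations plus […] tetracycline. Fluorescence (ex 405/em 535 nm) was read each minute for 30 min at room temperature. Triplicates, averaged.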
# Pseudomonas aeruginosa [14] = experiment: Potentiation of minocycline-induced bactericidal activity in Pseudomonas aeruginosa PAO1 at 0.5 times MIC incubated for 24 hrs in presence of 4 ug/ml minocycline by time kill curve assay relative to control; format: functional
# Method in brief: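 Time-kill. An overnight PAO1 culture was adjusted to 0.5 McFarland in saline and diluted 1:50 in LB. Cells were exposed to the adjuvant at ½× MIC plus fixed minocycline for 24 h at 37 °C. Aliquots taken at intervals were serially diluted in PBS and plated on LB agar; colonies were counted after 20 h at 37 °C. Controls were untreated cells and colistin at 4× MIC.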
# Acinetobacter baumannii [15] = experiment: Antimicrobial activity against multidrug-resistant Acinetobacter baumannii AB027 incubated for 18 hrs by broth dilution method; format: functional; conditions: AB027, 18 h; method in brief: as §2
smiles,measurement,setting,value
Cl.Cl.Cl.Cl.Cl.Cl.NC[C@H]1O[C@H](O[C@H]2[C@H](OCCCCCCCCCCN3CCN(Cc4cccc5ccccc45)CC3)[C@@H](O)[C@H](N)C[C@@H]2N)[C@H](N)C[C@@H]1O,fold change (FC),Pseudomonas aeruginosa [1],32
same,fold change (FC),Pseudomonas aeruginosa [2],>=256
same,fold change (FC),Pseudomonas aeruginosa [3],64
same,fold change (FC),Pseudomonas aeruginosa [4],4
Cl.Cl.Cl.Cl.Cl.NC[C@H]1O[C@H](O[C@H]2[C@H](OCCCCCCCCCCCCN3CCN(c4cc5c(cc4F)c(=O)c(C(=O)O)cn5C4CC4)CC3)[C@@H](O)[C@H](N)C[C@@H]2N)[C@H](N)C[C@@H]1O,fractional inhibitory concentration index (FICI),Escherichia coli,0.133
same,Activity,[5],Non-Toxic
same,MIC,Klebsiella pneumoniae,128 µg/mL
same,survival at 50 mg/kg,Pseudomonas aeruginosa [6],33%
COc1c(N2C[C@@H]3CCCN(CCCCCCCCCCCCO[C@@H]4[C@@H](O)[C@H](N)C[C@H](N)[C@H]4O[C@H]4O[C@H](CN)[C@@H](O)C[C@H]4N)[C@@H]3C2)c(F)cc2c(=O)c(C(=O)O)cn(C3CC3)c12.Cl.Cl.Cl.Cl.Cl,fold change (FC),Pseudomonas aeruginosa [7],16
same,MIC50,Pseudomonas aeruginosa [8],0.06 µg/mL
same,MIC,Acinetobacter baumannii [9],128 µg/mL
same,fractional inhibitory concentration index (FICI),Pseudomonas aeruginosa [10],0.16
same,MIC,Acinetobacter baumannii [11],> 256 µg/mL
same,MIC,Acinetobacter baumannii [12],> 16 µg/mL
same,Activity,Pseudomonas aeruginosa [13],Dose-dependent effect
same,Activity,Pseudomonas aeruginosa [14],100%
same,MIC,Acinetobacter baumannii [15],> 256 µg/mL
